{"source": "paper PMC12530853", "about": "(RSC Advances, 2025)", "key": {"C. albicans ATCC 10231": {"tested_on": "C. albicans ATCC 10231", "test": "Minimum inhibitory concentration", "format": "cell-based", "conditions": "Candida albicans, ATCC10231, read-out: Minimum inhibitory concentration (MIC) C. albicans ATCC 10231", "summary_of_the_method": "(§1)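 Exponential-phase yeast were washed three times in PBS and suspended at 1 × 10^3 CFU/mL in RPMI 1640. Test compound and fluconazole comparator were twofold serially diluted in microplates, each concentration in triplicate wells. Growth was read as OD600, from which the MIC was determined.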"}, "C. albicans ATCC 14053": {"tested_on": "C. albicans ATCC 14053", "test": "Minimum inhibitory concentration", "format": "cell-based", "conditions": "Candida albicans, ATCC14053, read-out: Minimum inhibitory concentration (MIC) C. albicans ATCC 14053", "summary_of_the_method": "as §1"}, "C. albicans ATCC 90028": {"tested_on": "C. albicans ATCC 90028", "test": "Activity against additional fungal strains", "format": "cell-based", "conditions": "Table 2; no quantity or unit printed", "summary_of_the_method": "(§2)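 Fungi in exponential phase were washed three times in PBS and resuspended at 1 × 10^3 CFU mL−1 in RPMI 1640. Test compound and fluconazole were serially diluted twofold in 96-well plates, in triplicate wells per concentration. MIC was derived from OD600 readings.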"}, "C. albicans ATCC 24433": {"tested_on": "C. albicans ATCC 24433", "test": "Activity against additional fungal strains", "format": "cell-based", "conditions": "Table 2; no quantity or unit printed", "summary_of_the_method": "as §2"}, "F. solani 52628": {"tested_on": "F. solani 52628", "test": "Activity against additional fungal strains", "format": "cell-based", "conditions": "Table 2; no quantity or unit printed", "summary_of_the_method": "as §2"}, "F. solani 46492": {"tested_on": "F. solani 46492", "test": "Activity against additional fungal strains", "format": "cell-based", "conditions": "Table 2; no quantity or unit printed", "summary_of_the_method": "as §2"}, "[1]": {"tested_on": "A. brasiliensis TCC 16404", "test": "Activity against additional fungal strains", "format": "cell-based", "conditions": "Table 2; no quantity or unit printed", "summary_of_the_method": "as §2"}, "FO MYA 3461": {"tested_on": "FO MYA 3461", "test": "Activity against additional fungal strains", "format": "cell-based", "conditions": "Table 2; no quantity or unit printed", "summary_of_the_method": "as §2"}, "Candida albicans": {"tested_on": "Candida albicans", "conditions": "lack of antifungal activity; cited from earlier work"}}, "data": [{"smiles": "Clc1ccc(C=Nc2ncn[nH]2)cc1", "note": "[3g, 1-(4-Chlorophenyl)-N-(1H-1,2,4-triazol-5-yl)methanimine]", "values": [{"measurement": "MIC", "setting": "C. albicans ATCC 10231", "result": "> 256", "unit": "mg/L"}, {"measurement": "MIC", "setting": "C. albicans ATCC 14053", "result": "> 256", "unit": "mg/L"}]}, {"smiles": "C(=Nc1ncn[nH]1)c1ccncc1", "note": "[3h, 1-(Pyridin-4-yl)-N-(1H-1,2,4-triazol-5-yl)methanimine]", "values": [{"measurement": "MIC", "setting": "C. albicans ATCC 10231", "result": "> 256", "unit": "mg/L"}, {"measurement": "MIC", "setting": "C. albicans ATCC 14053", "result": "> 256", "unit": "mg/L"}]}, {"smiles": "O=[N+]([O-])c1ccc(C=Nc2ncn[nH]2)cc1", "note": "[3i, 1-(4-Nitrophenyl)-N-(1H-1,2,4-triazol-5-yl)methanimine]", "values": [{"measurement": "MIC", "setting": "C. albicans ATCC 10231", "result": 128, "unit": "mg/L"}, {"measurement": "MIC", "setting": "C. albicans ATCC 14053", "result": 128, "unit": "mg/L"}]}, {"smiles": "COc1ccc(C=Nc2ncn[nH]2)cc1", "note": "[3j, 1-(4-Methoxyphenyl)-N-(1H-1,2,4-triazol-5-yl)methanimine]", "values": [{"measurement": "MIC", "setting": "C. albicans ATCC 10231", "result": "> 256", "unit": "mg/L"}, {"measurement": "MIC", "setting": "C. albicans ATCC 14053", "result": "> 256", "unit": "mg/L"}]}, {"smiles": "Oc1ccc(C=Nc2ncn[nH]2)cc1", "note": "[3k, 4-{[(1H-1,2,4-Triazol-5-yl)imino]methyl}phenol]", "values": [{"measurement": "MIC", "setting": "C. albicans ATCC 10231", "result": "> 256", "unit": "mg/L"}, {"measurement": "MIC", "setting": "C. albicans ATCC 14053", "result": "> 256", "unit": "mg/L"}]}, {"smiles": "O=C(O)c1ccc(C=Nc2ncn[nH]2)cc1", "note": "[3l, 4-{[(1H-1,2,4-Triazol-5-yl)imino]methyl}benzoic acid]", "values": [{"measurement": "MIC", "setting": "C. albicans ATCC 10231", "result": "> 256", "unit": "mg/L"}, {"measurement": "MIC", "setting": "C. albicans ATCC 14053", "result": "> 256", "unit": "mg/L"}]}, {"smiles": "C[C@@H]1C/C=C/C=C/C=C/C=C/[C@H](O[C@@H]2O[C@H](C)[C@@H](O)[C@H](N)[C@@H]2O)C[C@@H]2O[C@](O)(C[C@@H](O)C[C@H]3O[C@@H]3/C=C/C(=O)O1)C[C@H](O)[C@H]2C(=O)O", "note": "[Natamycin, reference compound]", "values": [{"measurement": "MIC", "setting": "C. albicans ATCC 10231", "result": 8, "unit": "mg/L"}, {"measurement": "MIC", "setting": "C. albicans ATCC 14053", "result": 8, "unit": "mg/L"}, {"measurement": "Interaction against varied fungal strains: C. albicans ATCC 90028", "setting": "C. albicans ATCC 90028", "result": 8}, {"measurement": "Interaction against varied fungal strains: C. albicans ATCC 24433", "setting": "C. albicans ATCC 24433", "result": 8}, {"measurement": "Interaction against varied fungal strains: F. solani 52628", "setting": "F. solani 52628", "result": 8}, {"measurement": "Interaction against varied fungal strains: F. solani 46492", "setting": "F. solani 46492", "result": 8}, {"measurement": "Interaction against varied fungal strains: A. brasiliensis TCC 16404", "setting": "[1]", "result": 8}, {"measurement": "Interaction against varied fungal strains: FO MYA 3461", "setting": "FO MYA 3461", "result": 8}]}, {"smiles": "O=C(NC[C@@H](c1ccccc1)n1ccnc1)c1ccc(-c2ccc(Cl)cc2)cc1", "note": "[VID400]", "values": [{"measurement": "MIC against Candida albicans", "setting": "Candida albicans", "result": "> 128", "unit": "mg/L"}]}]}
